How the values were obtained:
[1] = Drug metabolism in cynomolgus monkey liver microsomes after 30 mins by LC-ESI-MS analysis; format: ADME, Macaca fascicularis
Outline: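 2'-OH-TCC at 0.2, 0.5, 1, 2, 3, 5, 10 and 50 µM incubated with liver microsomes (alamethicin, MgCl2, saccharolactone, UDPGA; 37 °C), sampled at 5, 10, 15 and 30 min. Samples ≥5 µM diluted 1:9 in ACN; LC-ESI-MS. KM and vmax fitted from rate vs concentration; intrinsic clearance derived from these; mean and SD of three.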

Liver microsome [2] = experiment: Drug metabolism in Sprague-Dawley rat liver microsomes assessed as retention time at 10 uM by LC-UV-MS method in presence of UDPGA; format: ADME
[3] = target: T1, UDP-glucuronosyltransferase 2B4 (Homo sapiens, UniProt P06133); experiment: Drug metabolism assessed as human UGT2B4-mediated N-glucuronide-triclocarban formation expressed in baculovirus infected insect sf9 cells incubated for 5 mins prior to UDPGA addition measured after 5 to 30 mins by LC-UV analysis; format: ADME
T1 sequence (P06133 whole entry): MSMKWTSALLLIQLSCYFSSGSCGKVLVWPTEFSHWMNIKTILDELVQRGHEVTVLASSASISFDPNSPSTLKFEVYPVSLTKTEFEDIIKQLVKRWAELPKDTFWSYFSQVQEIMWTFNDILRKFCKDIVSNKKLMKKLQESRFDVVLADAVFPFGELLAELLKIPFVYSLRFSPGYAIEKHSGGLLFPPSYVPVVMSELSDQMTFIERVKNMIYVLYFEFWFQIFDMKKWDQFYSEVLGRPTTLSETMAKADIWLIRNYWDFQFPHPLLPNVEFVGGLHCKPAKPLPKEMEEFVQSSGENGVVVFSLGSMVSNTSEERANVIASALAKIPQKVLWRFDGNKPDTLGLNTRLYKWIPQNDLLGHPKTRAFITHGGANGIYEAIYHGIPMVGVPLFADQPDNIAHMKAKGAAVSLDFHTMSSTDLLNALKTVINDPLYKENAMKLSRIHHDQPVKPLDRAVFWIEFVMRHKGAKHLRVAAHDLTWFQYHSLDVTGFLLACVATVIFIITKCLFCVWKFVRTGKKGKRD
Outline: (§1)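 Microsomes or UGT Supersomes (5 µg protein) were held 15 min on ice with alamethicin in 100 mM potassium phosphate pH 7.4. TCC was added at 10 µM (2% DMSO) with 10 mM MgCl2 and 10 mM saccharolactone, pre-warmed 5 min at 37 °C, then started with UDPGA. Samples at 5, 10, 15 and 30 min were quenched in ACN. Product was read by LC-UV at 265 nm; rate came from regression over time, three incubations.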

[4] = target: T2, UDP-glucuronosyltransferase 1A8 (Homo sapiens, UniProt Q9HAW9); experiment: Drug metabolism assessed as human UGT1A8-mediated N'-glucuronide-triclocarban formation expressed in baculovirus infected insect sf9 cells incubated for 5 mins prior to UDPGA addition measured after 5 to 30 mins by LC-UV analysis; format: ADME; outline: as §1
T2 sequence (Q9HAW9 whole entry): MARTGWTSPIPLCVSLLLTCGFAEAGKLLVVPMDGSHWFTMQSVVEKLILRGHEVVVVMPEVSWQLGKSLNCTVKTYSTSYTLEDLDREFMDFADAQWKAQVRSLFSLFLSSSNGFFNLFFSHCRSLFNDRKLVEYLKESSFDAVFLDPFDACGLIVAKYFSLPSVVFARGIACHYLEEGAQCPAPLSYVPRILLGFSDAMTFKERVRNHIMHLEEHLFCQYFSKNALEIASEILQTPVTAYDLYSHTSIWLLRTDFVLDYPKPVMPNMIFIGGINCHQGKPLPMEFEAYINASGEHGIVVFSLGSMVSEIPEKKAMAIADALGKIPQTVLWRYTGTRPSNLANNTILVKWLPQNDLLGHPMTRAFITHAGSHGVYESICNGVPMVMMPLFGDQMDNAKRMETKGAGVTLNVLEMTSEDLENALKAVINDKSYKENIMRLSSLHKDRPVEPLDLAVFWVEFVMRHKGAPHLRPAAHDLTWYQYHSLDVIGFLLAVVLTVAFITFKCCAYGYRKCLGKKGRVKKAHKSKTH

[5] = Drug metabolism in human kidney microsomes assessed as N-glucuronide-triclocarban formation incubated for 5 mins prior to UDPGA addition measured after 30 mins by LC-UV-ESI-MS/MS analysis; format: ADME; conditions: 0.5 h
Outline: (§2)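 Pooled human kidney or liver microsomes (liver: 25 mixed-gender donors), 5 µg protein, in 200 µL 100 mM potassium phosphate pH 7.4. Alamethicin pre-treated on ice 15 min. Final 10 µM TCC (2% DMSO), with 10 mM MgCl2 and 10 mM saccharolactone, preincubated 5 min at 37 °C. Started with UDPGA (20 mM stock). Sampled at 5, 10, 15 and 30 min into ACN containing 1 µM DCC internal standard.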

[6] = Drug metabolism in B6C3F1 mouse liver microsomes assessed as N'-glucuronide-triclocarban formation incubated for 5 mins prior to UDPGA addition measured after 5 to 30 mins by LC-UV analysis; format: ADME; outline: as §1
Liver microsome [7] = experiment: Drug metabolism in human liver microsomes assessed as N'-glucuronide-triclocarban formation incubated for 5 mins prior to UDPGA addition measured after 5 to 30 mins by LC-UV analysis; format: ADME; outline: as §2
[8] = Drug metabolism in cynomolgus monkey liver microsomes assessed as N-glucuronide-triclocarban formation incubated for 5 mins prior to UDPGA addition measured after 5 to 30 mins by LC-UV analysis; format: ADME, Macaca fascicularis; outline: as §1
[9] = target: T3, UDP-glucuronosyltransferase 1A4 (Homo sapiens, UniProt P22310); experiment: Drug metabolism assessed as human UGT1A4-mediated N'-glucuronide-triclocarban formation expressed in baculovirus infected insect sf9 cells incubated for 5 mins prior to UDPGA addition measured after 5 to 30 mins by LC-UV analysis; format: ADME; outline: as §1
T3 sequence (P22310 whole entry): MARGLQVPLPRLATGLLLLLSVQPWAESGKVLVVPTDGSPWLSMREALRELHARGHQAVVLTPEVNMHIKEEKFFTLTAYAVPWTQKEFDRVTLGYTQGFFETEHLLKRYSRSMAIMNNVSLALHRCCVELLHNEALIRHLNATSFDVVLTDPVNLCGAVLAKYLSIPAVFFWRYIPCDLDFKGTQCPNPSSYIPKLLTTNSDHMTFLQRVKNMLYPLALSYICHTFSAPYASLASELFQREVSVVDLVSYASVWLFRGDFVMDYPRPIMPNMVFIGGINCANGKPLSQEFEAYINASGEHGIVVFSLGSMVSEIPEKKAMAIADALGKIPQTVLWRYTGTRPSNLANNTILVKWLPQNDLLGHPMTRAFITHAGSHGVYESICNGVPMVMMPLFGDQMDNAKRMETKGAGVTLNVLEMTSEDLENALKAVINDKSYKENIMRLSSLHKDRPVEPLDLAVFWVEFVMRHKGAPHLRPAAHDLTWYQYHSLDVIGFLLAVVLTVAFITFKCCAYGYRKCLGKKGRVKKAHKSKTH

[10] = Drug metabolism in human kidney microsomes assessed as N-glucuronide-triclocarban formation incubated for 5 mins prior to UDPGA addition measured after 5 to 30 mins by LC-UV analysis; format: ADME; outline: as §2

## O=C(Nc1ccc(Cl)c(Cl)c1)Nc1ccc(Cl)cc1O
[1]; liver microsomes
  Km at 0.5 h: 1.4 µM
[1]; microsomes, 0.5 h
  Vmax: 26.7 nmol/min/mg

## O=C(Nc1ccc(Cl)c(O)c1)Nc1ccc(Cl)c(Cl)c1
Liver microsome [2]
  Retention_time: 2.26 min

## O=C(Nc1ccc(Cl)cc1)Nc1ccc(Cl)c(Cl)c1 [TRICLOCARBAN]
[3]
  Drug metabolism: metabolite_not_detected
[4]
  Drug metabolism: metabolite_not_detected
[5]
  Drug metabolism: metabolite_detected
[6]
  Drug metabolism: metabolite_not_detected
Liver microsome [7]
  Drug metabolism: metabolite_not_detected
[8]
  Drug metabolism: metabolite_not_detected
[9]
  Drug metabolism: metabolite_not_detected
[10]
  Drug metabolism: metabolite_not_detected

— ChEMBL document CHEMBL3525967, “In vitro glucuronidation of the antibacterial triclocarban and its oxidative metabolites” (Drug Metab Dispos, 2012)
